Results on 3 molecules are retold here after paper PMC12491069 (Bioorganic & medicinal chemistry letters, 2025).

By IC50 is commonly meant the point on the concentration scale where inhibition reaches its midpoint.

Each structure is given as a SMILES string. Read-outs that look alike come from different tables or passages of the source.

What all share (format): cell-based
Experiment [1] deals with MCF-7. As to the kind of experiment: MTT cytotoxicity assay, MCF-7. The method, boiled down:
(§1)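 MTT viability assay run in parallel on MCF-7, HeLa and non-cancerous HUVEC cells. Test concentrations: benzimidazole derivatives at 50–250 μM and benzothiazole derivatives at 5–100 μM. IC50 derived from the MTT read-out.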
(Formazan colour is commonly taken as a measure of viable cells.)

Experiment [2] relates to HUVEC. The experiment is described as follows: MTT cytotoxicity assay, HUVEC. As to conditions: read-out: IC50 HUVEC. The method, boiled down:
as §1

The subject of experiment [3] is HeLa. As to the kind of experiment: MTT cytotoxicity assay, HeLa. To be noted: read-out: IC50 HeLa. The method, boiled down:
as §1

Where [4] appears, read: read-out: IC50 MCF-7, MTT, MCF-7 cells.

In the case of `COc1cccc2c1C(=O)c1c(O)c3c(c(O)c1C2=O)C[C@@](O)(C(=O)CO)C[C@@H]3O[C@H]1C[C@H](N)[C@H](O)[C@H](C)O1` [Doxorubicin], the IC50 in experiment [1] (Homo sapiens, MCF7, read-out: IC50 MCF-7) is 17.44 ± 0.04 µM; in experiment [2] (Homo sapiens, HUVEC), 93 ± 0.54 µM; in experiment [3] (Homo sapiens, HeLa) it was 1.45 ± 0.15 µM.
For the molecule `Nc1c(C(=O)Nc2ccc(F)cc2)sc2nc(-c3cccs3)cc(C(F)(F)F)c12` [FDI-6], the 50% inhibitory concentration (IC50) in experiment [1] (setting [4]) was determined as 25.8 ± 2.41 µM; in experiment [2] (MTT, non-cancerous HUVEC line), 240.3 ± 1.14 µM; in experiment [3] (MTT, HeLa cells) it was 18.9 ± 0.89 µM.
As to `N#Cc1ccc(COC[C@H]2O[C@@H](n3c(NCc4ccc(Cl)c(Cl)c4)nc4c(N)ncnc43)[C@H](O)[C@@H]2O)cc1` [VER-155008], the concentration for half-maximal inhibition (IC50) in experiment [1] (setting [4]) came out at 23.9 ± 1.09 µM; in experiment [2] (MTT, non-cancerous HUVEC line), 150 ± 2.23 µM; in experiment [3] (MTT, HeLa cells) it was 55.26 ± 0.25 µM.
